Experimental findings from PubChem BioAssay AID624038 (The Scripps Research Institute Molecular Screening Center, 2012) are described below.

Hit rate of the full screen: of about 360,000 compounds, about 1,100 (0.31%) were called active. Only a selection was taken, and actives are over-represented in it overall. Values without a mark were called inactive.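 Rule for the calls: active = activation above the run cutoff, the mean activation of all test compounds plus 3 SD (cut at about 18% in these data); inactive = the rest.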

Muscarinic acetylcholine receptor M5 (Homo sapiens), sequence (P08912 whole entry, looked up): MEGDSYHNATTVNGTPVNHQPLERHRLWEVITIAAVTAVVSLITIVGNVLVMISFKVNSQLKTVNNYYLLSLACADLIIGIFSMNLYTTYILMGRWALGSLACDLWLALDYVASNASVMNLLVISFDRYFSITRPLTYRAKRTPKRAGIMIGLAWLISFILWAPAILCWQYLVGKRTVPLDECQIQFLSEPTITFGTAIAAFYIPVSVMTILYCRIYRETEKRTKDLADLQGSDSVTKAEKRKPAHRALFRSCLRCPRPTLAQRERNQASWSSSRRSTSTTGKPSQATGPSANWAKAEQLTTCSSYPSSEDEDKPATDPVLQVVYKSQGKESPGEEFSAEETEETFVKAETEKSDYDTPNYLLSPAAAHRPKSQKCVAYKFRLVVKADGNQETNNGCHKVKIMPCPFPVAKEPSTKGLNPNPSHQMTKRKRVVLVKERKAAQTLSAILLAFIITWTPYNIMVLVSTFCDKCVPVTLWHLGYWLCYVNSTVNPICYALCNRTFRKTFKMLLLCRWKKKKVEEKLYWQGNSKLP

This experiment has as its target Muscarinic acetylcholine receptor M5 (Homo sapiens) (UniProt P08912). As to the kind of experiment: CHRM5 PAMs potentiating acetylcholine calcium signal – CHO-K1 cells, Fluo-8 calcium fluorescence, primary screen (AID 624038). The note with it: CHO-K1 hM5, Fluo-8 calcium, ACh EC20 PAM; at 3 µM; hits give high values; 0% = ACh EC20, 100% = ACh EC100. The procedure, abridged:
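System: CHO-K1 cell line with stable human muscarinic M5 receptor expression | Also added: EC20 acetylcholine as agonist stimulus | Compound: One concentration, 3 µM final (nominal) | Timing: Fluo-8 loading 80 min at 37 °C plus 30 min room temperature | Measured by: Fluo-8 calcium dye fluorescence, kinetic read | Read-out basis: % activation, ACh-normalized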
Turning to `COc1ccc(CN(C(=O)c2cccs2)c2nccs2)cc1OC`, the activation is -13.5%.

In the case of `Nc1c(-c2ccc(F)cc2)cnn1C1CCS(=O)(=O)C1` (stereo not drawn), the activation is 0.13%.

For the compound `COc1ccc(OC)c(S(=O)(=O)Nc2ccccc2F)c1`, the activation was -7.66%.

For the compound `C[C@H]1CC[C@]2(O[C@@H](CCO)C[C@@H](O)[C@@H]2O)O1`, the activation was 5.16%.

As for `CCOC(=O)C1CCN(Cc2ccc(-c3ccccc3)cc2)CC1`, the activation was -6.76%.

On to `Cc1ccccc1N(C(=O)CNC(=O)c1cccs1)C(C(=O)NC1CCCC1)c1ccncc1` (stereo not drawn), for which the activation is 5.18%.

`O=C(/C=C/c1c(F)cccc1Cl)Nc1nn[nH]n1`: the activation was -6.11%.

In the case of `CCOc1ccc(NC(=O)CN(C)C(=O)CCSc2ccc(F)cc2)cc1OCC`, the activation is -1.87%.

Consider `COc1ccc(OC)c(S(=O)(=O)NCCC(C)C)c1`, for which the activation is 3.29%.

For the compound `O=C(NCc1nnc(SCC(=O)N2CCCc3ccccc32)o1)c1ccccc1F`, the activation was 22.5% (active).

As to `CCOC(=O)CC1(NC(=O)c2cc(COc3cncc(Cl)c3)on2)CCCCC1`, the activation is -12.1%.

As for `CCCNC(=O)COc1coc(CN2CCN(Cc3ccccc3)CC2)cc1=O`, the activation was -3.51%.

As for `Cc1cccc(N(C(=O)Cc2cccs2)C(C(=O)NC2CCCC2)c2ccsc2)c1` (stereo not drawn), the activation is -1.6%.

Take `Cc1ccc(C2SCC(=O)N2c2ccccc2)cc1` (stereo not drawn): the activation is 13.5%.

Turning to `Brc1cccc(-c2nnc3n2CCC3)c1`, the activation was -2.96%.

Consider `CCN1CCN(C(=O)C2CCCN(S(=O)(=O)c3ccc(OC)c(OC)c3)C2)CC1` (stereo not drawn), for which the activation is -3.07%.

`O=C(NNC(=O)C1CCN(c2ncccn2)CC1)c1ccccc1`: the activation was 26.2% (active).

With `CCCn1c(O)c(CN2CCCC(C)C2)c(C)c(C#N)c1=O` (stereo not drawn), the activation is -2.92%.

For the compound `Oc1c(C(c2ccco2)N2CCC3(CC2)OCCO3)sc2ncnn12` (stereo not drawn), the activation was -1.05%.

For the compound `CC1(C)CC(=O)C(C=NCCN2CCN(C(=S)Nc3cccc(Cl)c3)CC2)=C(O)C1`, the activation was 0.98%.

Consider `COCCCNC(=O)C1CC(=O)N(c2ccc(C)cc2)C1` (stereo not drawn), for which the activation is -2.16%.

For `O=C(CNC(=O)COc1ccccc1)NCCc1ccccn1`, the activation was -11%.

Take `Cn1ncc2c(NNC(=O)Cc3cccc4ccccc34)ncnc21`: the activation was 6.42%.

`COC(=O)c1ccc(NC(=O)C23CC4CC(C2)CC(n2cnc(Cl)n2)(C4)C3)cc1`: the activation is 3.27%.

Take `CCNc1nc(NCC)nc(N(C)n2cnnc2)n1`: the activation is 1.44%.

Regarding `Cc1cc(-n2cnc(-c3cn(C)nc3C)n2)no1`, the activation was -0.03%.

Take `C=CCN1C(=O)c2ccc(C(=O)N3CCC(C(=O)OCC)CC3)cc2C1=O`: the activation was 44.4% (active).

In the case of `Cc1ccc(S(=O)(=O)N(C)C)cc1NC(=O)/C=C/c1cccs1`, the activation was -1.18%.

On to `O=C(c1ccco1)N1CCN(CCOc2ccccc2)CC1`, for which the activation is 2.94%.

Regarding `CC(=O)NC(CC(=O)Nc1nccs1)c1ccccc1` (stereo not drawn), the activation was 3.53%.

In the case of `Cc1ccc(C)c(N2CCN(C(=O)CCc3nc(-c4cccc(C(F)(F)F)c4)no3)CC2)c1`, the activation is -0.63%.

For the compound `Cc1ccc(C)c(OCc2cc(C(=O)N3CCN(c4cnccn4)CC3)no2)c1`, the activation is -8.08%.

In the case of `COC(=O)c1ccc(CN2CCC(CO)(Cc3ccc(OC)cc3)CC2)cc1`, the activation was -13.3%.

With `O=C(COC(=O)CNC(=O)c1ccccc1F)NCC(F)(F)F`, the activation was 16.4%.

As for `COc1cc(CNCc2ccc3c(c2)OCO3)c([N+](=O)[O-])cc1OC`, the activation was -5.12%.

Regarding `C=CC[C@@H](CC(=O)N[C@@H](CO)Cc1ccccc1)C(=O)N[C@H](COC(=O)[C@H](CC=C)CC(=O)OC(C)(C)C)Cc1ccccc1`, the activation was 12.5%.

As to `CC(C)Cn1cc(-c2cncc3nccn23)cn1`, the activation is -3.57%.

In the case of `COc1ccc(NC(=O)CSc2nnc(-c3ccccc3F)n2C2CC2)cc1S(N)(=O)=O`, the activation is 4.72%.

Consider `CCCc1nc(N)nc2c1C(=O)CC(C)(C)C2`, for which the activation is 3.62%.

As to `CCOc1ccc(OCc2cccc(C(=O)N(CC)CC)c2)cc1`, the activation is -1.6%.

For `COc1ccc(/C=C(/NC(=O)c2ccco2)C(=O)Nc2ccc(C(C)=O)cc2)cc1`, the activation was 5.57%.

As to `CC(=O)c1c(C)[nH]c(C(=O)NCCCN2CCCC2)c1C`, the activation was 18.1% (active).

Take `CN(C(=O)COC(=O)c1cc(-c2ccco2)nc2ccccc12)C1CCS(=O)(=O)C1` (stereo not drawn): the activation was 2.3%.

As to `O=C(NNc1nc(N2CCCC2)nc(N2CCCC2)n1)c1ccccc1`, the activation was 6.43%.

Consider `O=S(=O)(NCCc1ccncc1)c1ccccc1`, for which the activation is 8.02%.

In the case of `CCCCCCCCN1C(=O)[C@H](CC(=O)NCC23CC4CC(CC(C4)C2)C3)C[C@@]2(C(=O)OC)CCCCC=C12`, the activation is -2.23%.

As for `CCOC(=O)C1CCCN(C(=O)c2ccc(N(C)C)cc2)CC1` (stereo not drawn), the activation was -2.3%.

For the compound `Cc1cc(C)cc(C(=O)N2CCN=C2SCc2ccc([N+](=O)[O-])cc2)c1`, the activation is -5.65%.

Turning to `O=C(Nc1cc(S(=O)(=O)N2CCOCC2)ccc1OCC(F)(F)F)c1ccc(N2CCCC2=O)cc1`, the activation was -1.35%.

For the compound `Cc1c(-c2ccccc2)nc(N)c(C#N)c1-c1cccs1`, the activation is -5.86%.

As for `CCCCSc1nnc(-c2ccc(C)cc2)o1`, the activation was 19.1% (active).

Take `CC(C)(C)C1CCC(OC(=O)CCC(=O)Nc2ccccc2)CC1` (stereo not drawn): the activation was -2.13%.

As to `Cc1ccc(OCC(=O)N2CCN(S(=O)(=O)c3ccc(Cl)s3)CC2)cc1C`, the activation is 6.01%.

Consider `CCN(CC)C(=O)CN(c1cccc(OC)c1)S(=O)(=O)c1ccc(C)cc1`, for which the activation is 24% (active).

Regarding `C[C@H](NC(=O)c1[nH]cnc1C(=O)Nc1nccs1)c1ccccc1`, the activation is 6.95%.

Consider `CC(=O)N1CC[n+]2c(-c3ccc([N+](=O)[O-])cc3)csc21`, for which the activation is 20% (active).

For the compound `CCOc1ccc(C(=O)NC2CCN(C(=O)Nc3ccccc3OC)CC2)cc1`, the activation is 19.6% (active).

`COCCNc1nc(N)c([N+](=O)[O-])c(NCCO)n1`: the activation is -6.19%.

For `O=S(=O)(NCCc1ccccc1)c1ccccc1`, the activation was 20.4% (active).

For `CCC(=O)c1ccc(OCC(O)CN2CCN(c3cccc(C(F)(F)F)c3)CC2)cc1` (stereo not drawn), the activation is -10.8%.

Regarding `N#CC1=C(N)OC2=C(C(=O)CCC2)C1C1CC=CCC1` (stereo not drawn), the activation was -4.35%.

For the compound `COC(=O)CN(C(=S)Nc1ccc(Cl)cc1)C1CC(=O)N(c2ccc(OC)cc2)C1=O` (stereo not drawn), the activation is -18.4%.

Consider `Cc1cc(C)n(-c2cc(Oc3ccccc3)ncn2)n1`, for which the activation was 34.2% (active).

For `C=CCOC(=O)c1ccccc1C(=O)OCC=C`, the activation is 0.16%.

As to `Cc1ccc(C(=O)NC2CCN(C(=O)Nc3ccc(F)cc3)CC2)cc1`, the activation was -2.54%.

For the compound `Cc1ccc2oc(=O)c3cnn(CC(=O)N4CCN(c5ccccn5)CC4)c3c2c1`, the activation is -15.1%.

On to `CCCc1ccc(C(=O)[C@@H]2[C@@H](C(C)=O)N3c4ccc(F)cc4C=C[C@@H]3[C@@]23C(=O)Nc2ccccc23)cc1`, for which the activation was 25.3% (active).

On to `CCOC(=O)[C@H]1Nc2ccc(Cl)cc2[C@@H]2[C@H]1C1CC(c3ccccc31)N2C(=O)OCc1ccccc1` (stereo partly drawn), for which the activation was -15.8%.

In the case of `CCOc1ccc(NC(=O)CCC(=O)NNC(=O)NC2CCCCC2)cc1`, the activation was 21.3% (active).

Consider `CCN(CC(=O)Nc1c(F)cccc1F)C(=O)c1ccc(Sc2nncn2C)c([N+](=O)[O-])c1`, for which the activation was 0.28%.

Consider `CC(C)(C)OC(=O)C[C@@H]1C/C=C\C[C@H](CC(=O)N[C@@H](CO)Cc2ccccc2)C(=O)N[C@H](Cc2ccccc2)COC1=O`, for which the activation was -0.44%.

For the compound `CC(=O)c1cnn(-c2cc(Oc3ccc(F)cc3)ncn2)c1C`, the activation is 0.64%.

Consider `CC(=O)NC(c1ccccc1)c1nc(-c2cccc(C(C)C)c2)cs1` (stereo not drawn), for which the activation was -1.15%.

Turning to `C=CCN1C(=O)C(O)(CC(=O)c2ccccn2)c2ccccc21` (stereo not drawn), the activation is 0.57%.

Take `Cc1cccc(C(=O)NC2CCN(CC(=O)Nc3cccc(Cl)c3)CC2)c1`: the activation is -2.77%.

In the case of `CC(=O)Oc1ccc(-c2cccc(C(=O)N3CCCCC3)c2)cc1`, the activation is -3.42%.

With `CSc1ccc(C(=O)C2CCCN(C(=O)c3ccc(C)nc3)C2)cc1` (stereo not drawn), the activation was -1.27%.

As to `Cc1ccc(C(C)(C)C)c(OCCCCN2CCCC2)c1`, the activation is -4.25%.

In the case of `COc1ccc(C(C(=O)NCC2CCCO2)N(C(=O)Cn2nnc3ccccc32)c2ccc(NC(C)=O)cc2)cc1OC` (stereo not drawn), the activation is 5.16%.

Consider `CCOc1ccccc1NC(=O)NC1CCCCCCC1`, for which the activation was -0.6%.

Turning to `Oc1c(C(c2cccs2)N2CCN(c3ccc(F)cc3)CC2)sc2ncnn12` (stereo not drawn), the activation is -5.38%.

As for `CCCC(CNC(=O)COC(=O)C1=NNC(=O)CC1)c1ccc(Cl)cc1Cl` (stereo not drawn), the activation was 8.77%.

In the case of `CCC1=[N+]([O-])C(C)(/C(C)=N\O)N(O)C1(C)C` (stereo not drawn), the activation is 3.88%.

On to `Cc1nc2sc(C(c3ccco3)N3CCOCC3)c(O)n2n1` (stereo not drawn), for which the activation was 20.1% (active).

On to `COc1ccc(-c2c(C#Cc3ccccc3)c3ccccc3n2C)cc1`, for which the activation was 0.62%.

Take `NC1=C([N+](=O)[O-])C(c2ccccc2)C2=C(CCCC2=O)O1` (stereo not drawn): the activation was 23.6% (active).

In the case of `Cn1ncc(Br)c1C(=O)NC1CCCC1`, the activation was 36.9% (active).

For the compound `Cc1ccc(NC(=O)CSc2nnc(CNC(=O)c3ccccc3F)o2)cc1`, the activation is 0.28%.

With `OCC[C@H]1C[C@H](O)[C@@H](O)[C@]2(CCCCO2)O1`, the activation was 19.8% (active).

On to `COC(=O)c1sc(SC)c(S(=O)(=O)C(C)C)c1N/N=C(\C#N)S(=O)(=O)c1ccccn1`, for which the activation is 3.1%.

Take `COc1ccc(C(=O)NC2CCN(C(=O)Nc3ccc(F)cc3)CC2)cc1`: the activation is 1.29%.

On to `Cc1cccn2c(=O)c3cc(C#N)c(=O)n(CCCN4CCOCC4)c3nc12`, for which the activation is -0.36%.

Regarding `O=C(COC(=O)/C=C/c1nc2ccccc2s1)Nc1ccccc1Oc1ccccc1`, the activation was 1.93%.
